Measured values: ChEMBL document CHEMBL1151321, “Bisamides, lignans, triterpenes, and insecticidal Cyclopenta[b]benzofurans from Aglaia species” (J Nat Prod, 1998)

Tests used:
Spodoptera littoralis [1] = assay: Insecticidal activity against Spodoptera littoralis larvae assessed as growth inhibition after 5 days; type: functional, organism-based
Summary of the method: (§1)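 Larvae kept 5 days in a moist chamber at 29 °C in darkness, then survival and larval weight compared with a carrier-only control group. Run in triplicate; LC50 (survival) and EC50 (growth) from dose-response curves by probit-log analysis.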

Spodoptera littoralis [2] = assay: Insecticidal activity against Spodoptera littoralis larvae assessed as survival rat after 5 days; type: functional; summary of the method: as §1
Lymantria dispar = assay: Insecticidal activity against Lymantria dispar larvae assessed as mean weight of surviving larvae after 8 days; type: functional, organism-based
Summary of the method: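 Freshly hatched larvae (n = 10) from a laboratory colony reared on wheat germ-casein diet, fed diet spiked with 1 μg – 100 μg/g fresh wt of compound. Kept 8 days in a moist chamber at 26 °C in darkness. Mean weight of surviving larvae compared with controls. Commercial azadirachtin (>96%) as positive control. Three replicates; LC50/EC50 from dose-response curves by probit-log analysis.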

| Compound | EC50 (Spodoptera littoralis [1]) [µg/g] | LC50 (Spodoptera littoralis [2]) [µg/g] | EC50 (Lymantria dispar) [µg/g] |
| --- | --- | --- | --- |
| COC(=O)[C@H]1[C@@H](OC(C)=O)[C@@]2(O)c3c(cc4c(c3OC)OCO4)O[C@@]2(c2ccc(OC)cc2)[C@@H]1c1ccccc1 | 1.2 | 12.2 |  |
| COc1ccc(C2C(=O)Oc3cc4c(c(OC)c32)OCO4)cc1 (stereo unspecified) [AGLALACTONE] | > 100 | >100 |  |
| C/C=C(\C)C(=O)O[C@H]1C[C@@H](OC(C)=O)[C@@]2(C(=O)OC)CO[C@H]3[C@@H](O)[C@@](C)([C@]45O[C@@]4(C)[C@@H]4C[C@H]5O[C@@H]5OC=C[C@@]54O)[C@H]4[C@]1(CO[C@]4(O)C(=O)OC)[C@@H]32 [AZADIRACHTIN A] | 0.11 | 6.1 | 0.6 |
| CC(=O)N(CCCCNC(=O)/C=C/c1ccccc1)C(=O)CCc1ccccc1 [EDULIMIDE] | > 250 | >250 |  |
| COc1cc(C[C@H]2CO[C@H](c3ccc(O)c(OC)c3)[C@H]2COC(C)=O)ccc1O [LARICIRESINOL ACETATE] | > 250 | >250 |  |
| COC(=O)[C@H]1[C@@H](O)[C@@]2(O)c3c(cc4c(c3OC)OCO4)O[C@@]2(c2ccc(OC)cc2)[C@@H]1c1ccccc1 [PANNELLIN] | 0.24 | 2.1 | 1.4 |
| CC(C)(O)C(=O)NC1CCCN1C(=O)/C=C/c1ccccc1 (stereo unspecified) [PIRIFERINOL] | > 250 | >250 |  |
